Source: ChEMBL document CHEMBL1150127, “Microbial and chemical transformation studies of the bioactive marine sesquiterpenes (S)-(+)-curcuphenol and -curcudiol isolated from a deep reef collection of the Jamaican sponge Didiscus oxeata” (J Nat Prod, 2002)
Converted amounts (≈) assume the structure as drawn. The source made the active and inactive calls. No cut-off for these calls is given here.

Assays:
[1] = tested on: Mycobacterium tuberculosis; assay: Antituberculosis activity against Mycobacterium tuberculosis; type: functional, organism-based
Plasmodium falciparum [2] = assay: Antimalarial activity against Plasmodium falciparum D6; type: functional
Plasmodium falciparum [3] = assay: Antimalarial activity against Plasmodium falciparum W2; type: functional
[4] = Cytotoxicity against human HepG2(2.2.15) cells; type: cell-based
Summary of the method: (§1)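 Run in cultures of 2.2.15 cells. Inhibition of HBV replication reported as EC50 and EC90, and cytotoxicity in the same cells as CC50, all in µg/mL. A selectivity index was taken from cytotoxic and antiviral concentrations.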

Hepatitis B virus = assay: Antiviral activity against Hepatitis B virus replication in human HepG2(2.2.15) cells; type: functional, organism-based; summary of the method: as §1
Staphylococcus aureus [5] = assay: Antibacterial activity against Staphylococcus aureus; type: functional
Cryptococcus neoformans = assay: Antifungal activity against Cryptococcus neoformans; type: functional
Staphylococcus aureus [6] = assay: Antibacterial activity against methicillin-resistant Staphylococcus aureus; type: functional
Candida albicans = assay: Antifungal activity against Candida albicans; type: functional

| SMILES | Activity [1] | further results |
| --- | --- | --- |
| Cc1ccc([C@@H](C)CCCC(C)CO)c(O)c1 (some centres not stated) | inactive | – |
| C/C(=C\CC[C@H](C)c1ccc(C)cc1O)CO | inactive | – |
| CC(C)=CCC[C@H](C)c1ccc(CO)cc1O | inactive | MIC (Plasmodium falciparum [2]): 3.8 µg/mL (≈ 16.2 µM); MIC (Plasmodium falciparum [3]): 2.9 µg/mL (≈ 12.4 µM) |
| Cc1ccc([C@@H](C)CCCC(C)(C)O)c(O)c1 | inactive | – |
| Cc1ccc([C@@H](C)CCCC(C)(C)O)c(OC(=O)c2ccncc2)c1 | inactive | – |
| C/C(=C\CC[C@H](C)c1ccc(CO)cc1O)CO | inactive | – |
| Cc1ccc([C@@H](C)CCCC(C)(C)O)c(O[C@H]2O[C@H](CO)[C@@H](O)[C@H](O)[C@H]2O)c1 | inactive | – |
| Cc1ccc([C@@H](C)CCC[C@H](C)C(=O)O)c(O)c1 | inactive | – |
| CC(C)=CCC[C@H](C)c1ccc(C)cc1O[C@H]1O[C@H](CO)[C@@H](O)[C@H](O)[C@H]1O | inactive | – |
| Cc1ccc([C@@H](C)CCC[C@@H](C)C(=O)O)c(O)c1 | inactive | – |
| Cc1ccc([C@@H](C)CC[C@H](O)C(C)(C)O)c(O)c1 | inactive | – |
| CC(C)=CCC[C@H](C)c1cc([N+](=O)[O-])c(C)cc1O | inactive | CC50 [4]: 39 µg/mL (≈ 148 µM); EC50 (Hepatitis B virus): 61 µg/mL (≈ 232 µM); EC90 (Hepatitis B virus): 203 µg/mL (≈ 771 µM) |
| Cc1ccc([C@@H](C)CC[C@@H](O)C(C)(C)O)c(O)c1 | inactive | – |
| Cc1ccc([C@@H](C)CCC(=O)C(C)(C)O)c(O)c1 | inactive | – |
| CC(C)=CCC[C@H](C)c1ccc(C)cc1OC(=O)c1ccncc1 | inactive | – |
| Cc1ccc([C@@H](C)CCCC(C)C(=O)O)c(O)c1 (some centres not stated) | inactive | – |
| CC(C)=CCC[C@H](C)c1ccc(C)cc1O | inactive | MIC (Plasmodium falciparum [2]): 3.6 µg/mL (≈ 16.5 µM); MBC (Staphylococcus aureus [5]): 12.5 µg/mL (≈ 57.3 µM); MIC (Staphylococcus aureus [5]): 7.5 µg/mL (≈ 34.4 µM); MFC (Cryptococcus neoformans): 12.5 µg/mL (≈ 57.3 µM); MIC (Cryptococcus neoformans): 7.5 µg/mL (≈ 34.4 µM); MBC (Staphylococcus aureus [6]): 12.5 µg/mL (≈ 57.3 µM); MIC (Staphylococcus aureus [6]): 7.5 µg/mL (≈ 34.4 µM); MFC (Candida albicans): 12.5 µg/mL (≈ 57.3 µM); MIC (Candida albicans): 7.5 µg/mL (≈ 34.4 µM); MIC (Plasmodium falciparum [3]): 1.8 µg/mL (≈ 8.24 µM) |
| Cc1ccc([C@@H](C)CCC(=O)O)c(O)c1 | inactive | – |
| C/C(C=O)=C\CC[C@H](C)c1ccc(CO)cc1O | inactive | – |
| Cc1ccc([C@@H](C)CCC[C@@H](C)CO)c(O)c1 | inactive | – |
| CC(C)=CCC[C@H](C)c1ccc(C)c([N+](=O)[O-])c1O | inactive | – |
| Cc1ccc([C@@H](C)CCC[C@H](C)CO)c(O)c1 | inactive | – |
